Runt-SMMHC FRET = inhibitors of human RUNX1 Runt domain binding to CBFb-SMMHC; inhibition, % at 20 µM; Q01196+Q13951; AID 1434; 220,000 compounds, 0.74% hits; Cerulean-Runt/Venus-CBFb-SMMHC FRET ratio 530/480, 1 h;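 active = mean inhibition across duplicate retests at 20 µM reaching about 50%, limit read from the data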;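 also: inhibitors lower the FRET ratio by blocking Runt binding to CBFb-SMMHC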
Target sequence (Q01196 whole entry, looked up, the tested form may be a part): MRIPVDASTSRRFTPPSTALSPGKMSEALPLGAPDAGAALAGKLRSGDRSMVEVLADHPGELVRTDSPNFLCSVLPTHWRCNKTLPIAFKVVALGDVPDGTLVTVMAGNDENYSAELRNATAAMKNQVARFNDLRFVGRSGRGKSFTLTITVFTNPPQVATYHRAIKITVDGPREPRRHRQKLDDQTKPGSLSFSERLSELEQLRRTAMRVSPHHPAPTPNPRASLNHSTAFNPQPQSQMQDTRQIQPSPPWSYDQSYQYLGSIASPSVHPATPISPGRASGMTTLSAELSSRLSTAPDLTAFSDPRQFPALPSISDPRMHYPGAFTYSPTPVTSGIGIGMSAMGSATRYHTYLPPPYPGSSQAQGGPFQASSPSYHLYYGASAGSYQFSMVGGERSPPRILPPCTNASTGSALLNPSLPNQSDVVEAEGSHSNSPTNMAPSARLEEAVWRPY
Target sequence (Q13951 whole entry, looked up, the tested form may be a part): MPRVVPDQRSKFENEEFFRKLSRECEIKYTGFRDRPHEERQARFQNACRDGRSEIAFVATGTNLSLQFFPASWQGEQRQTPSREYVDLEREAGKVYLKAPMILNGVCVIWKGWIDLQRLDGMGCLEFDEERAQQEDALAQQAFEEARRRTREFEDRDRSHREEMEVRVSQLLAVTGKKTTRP
Runt-CBFb FRET = blocks binding of human RUNX1 Runt domain to CBFb | Q01196+Q13951 | 220,000 compounds, 0.46% hits | Cerulean-Runt/Venus-CBFb FRET ratio 530/480, 1 h | inhibition, % at 20 µM;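 active = inhibition over about 50% at 20 µM in the single-dose screen, limit read from the data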
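System: Cerulean-labeled Runt domain protein | Quantity: 100 nM of each labeled protein | Schedule: 1 h compound exposure, room temperature | Detection: Fluorescence energy transfer, 422 nm excitation, 530/480 nm emission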
RanGTP-Impb inh = inhibitors of RanGTP-importin-beta interaction, primary screen, biochemical, FRET, CFP-Ran, YFP-importin-beta, homogeneous | inhibition, % (no concentration beside the values) | cell-free CFP-Ran/YFP-importin-beta FRET ratio | AID 2216 | 300,000 compounds, 1.1% hits;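 active = more than half of the replicate wells show a fall in the fluorescence ratio signal beyond about 16%, limit read from the data, passing the limit was not always enough; inconclusive = exactly half of the replicate wells pass the set limit; inactive = fewer than half of replicates pass the limit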
Hck-Nef inh = blocks Nef-activated human Hck kinase. P08631. Recombinant Hck-YEEI plus Nef, Z-Lyte FRET kinase assay. inhibition, % at 20 µM. 220,000 compounds, 0.68% hits. AID 463187;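 active = Hck-Nef kinase inhibition above about 50%, limit read from the data; inactive = inhibition below that limit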
Each line names hits and unclear results; the compound was inactive in the other large screens. Shown are actives, neighbours in structure and some others; about 1.8% of the full set was active somewhere.

CCOc1ccc2nc(NCCNC(=O)C(C)C)c(C)cc2c1	none
CC(Oc1ccc(Cl)cc1Cl)C(=O)NCCCn1ccnc1 (stereo unspecified)	Runt-SMMHC FRET 81
N=c1oc2cc(O)ccc2cc1C(=O)Nc1ccc(F)cc1	RanGTP-Impb inh 171 (no result: Runt-SMMHC FRET, Runt-CBFb FRET, Hck-Nef inh)
CNS(=O)(=O)c1ccc(CCC(=O)N2CCOCC2)cc1	none (no result: Runt-SMMHC FRET, Runt-CBFb FRET, Hck-Nef inh)
Cc1ccc(-n2c(SCC(=O)NCc3ccco3)nc3sc(C)c(C)c3c2=O)cc1	none
Cc1sc2ncn(CC(=O)NCCCC(=O)N3CCN(c4ccccc4)CC3)c(=O)c2c1C	Runt-CBFb FRET 54.8
Cc1csc(NC(=O)c2cccs2)n1	none
CC(C)(C)c1ccc(Oc2ncccc2NC(=O)c2cccs2)cc1	none
CNC(=O)/C(C#N)=C/c1cn(CC(=O)NCc2ccco2)c2ccccc12	none
Cc1cccc(-n2c(C)cc(/C=C3/C(=N)N4C(c5ccccc5)=CSC4=NC3=O)c2C)c1	none
Cc1ccccc1OCCn1cc(/C=C(\C#N)C(=O)NCc2ccco2)c2ccccc21	Runt-SMMHC FRET 63
Nc1[nH]c(=O)nc(Nc2ccccc2)c1N=O	RanGTP-Impb inh 37.8 (no result: Runt-SMMHC FRET, Runt-CBFb FRET, Hck-Nef inh)
COc1cc(C2=NOC(C(=O)Nc3cc(C)on3)C2)cc(OC)c1OC (stereo unspecified)	RanGTP-Impb inh 19.7
CC(=O)Oc1ccc(-c2cc3c(OC(C)=O)cc(OC(C)=O)cc3oc2=O)cc1	RanGTP-Impb inh 122.7 (no result: Runt-SMMHC FRET, Runt-CBFb FRET, Hck-Nef inh)
CC1C2(C)OC(=N)C(C#N)(C(C)O2)C1(C#N)C#N (stereo unspecified)	Runt-SMMHC FRET 52, Runt-CBFb FRET 101, RanGTP-Impb inh 22
CC(C)(O)C1Cc2cc(/C=C/C(=O)O)c(O)cc2O1 (stereo unspecified)	Runt-SMMHC FRET 63
Cc1cc(=O)oc2cc(OC(=O)CCN3C(=O)c4ccccc4C3=O)ccc12	none
c1csc(-c2nnsc2-c2nc3ccccc3[nH]2)c1	none
CN(C)C(CNC(=O)CNC(=O)c1ccc(Br)cc1)c1ccccc1 (stereo unspecified)	none
N#C/C(=C\c1c[nH]c2ccccc12)C(=O)Nc1ncc(Cc2ccc(Cl)cc2Cl)s1	RanGTP-Impb inh 46
CNc1sc(C(=O)c2cccs2)c(N)c1-c1nc2ccccc2s1	Runt-SMMHC FRET 76
CCN(CC)c1ccc(-c2c(C#N)c(N)nc(OC)c2C#N)cc1	Runt-SMMHC FRET 99.0
CCCCCCOC(=O)C(C#N)c1nc2ccccc2nc1N1CCCCC1 (stereo unspecified)	RanGTP-Impb inh 30.6
CCN(CC)CCN1C(=O)C(O)=C(C(=O)c2ccc(C)o2)C1c1ccccn1 (stereo unspecified)	RanGTP-Impb inh 29.0 (no result: Runt-SMMHC FRET, Runt-CBFb FRET)
O=C(NN1C(=O)/C(=C/c2cc([N+](=O)[O-])ccc2O)SC1=S)c1ccccc1O	none (no result: Runt-SMMHC FRET, Runt-CBFb FRET, Hck-Nef inh)
CN1C(=S)SC(N(O)C(=O)Nc2ccccc2)C1(C)C (stereo unspecified)	none
CCOc1ccc(NC(=O)COc2cccc3c2CCN(Cc2cccnc2)C3=O)cc1	none (no result: Runt-SMMHC FRET, Runt-CBFb FRET, Hck-Nef inh)
Cc1ccc(NC(=O)/C(C#N)=C/c2cn(CC(=O)NCc3ccco3)c3ccccc23)cc1C	none
CC(Oc1ccc(F)cc1)C(O)CCN(C)C (stereo unspecified)	none
COc1ccc(NC(=O)c2cc3cc(OC)ccc3oc2=N)cc1	none
CCOc1ccc(C2C=C(c3ccc(F)cc3)Nc3ncnn32)cc1 (stereo unspecified)	Runt-SMMHC FRET 62.6
CCn1nc(C)c(Br)c1-c1nc(-c2cccc(C)c2)no1	none
C=C(C)Cn1cnc2c(oc3nc4c(cc32)CCCC4)c1=O	none
CC(C)Oc1ccc(CNC(=O)CCC(=O)N2CCSc3ccccc32)cc1	none (no result: Runt-SMMHC FRET, Runt-CBFb FRET, Hck-Nef inh)
COc1ccc2cc(CN(CC3CCCO3)C(=S)Nc3ccccc3)c(=O)[nH]c2c1 (stereo unspecified)	none
CC(C)/C=C/CN1CCCC(N2CCN(c3cccc(Cl)c3)CC2)C1 (stereo unspecified)	none (no result: Runt-SMMHC FRET, Runt-CBFb FRET, Hck-Nef inh)
Cc1[nH]n(-c2ccccc2)c(=S)c1C=Nc1ccc([N+](=O)[O-])cc1	Runt-SMMHC FRET 73.8 (no result: RanGTP-Impb inh)
O=C(CN1CCN(Cc2ccccc2)CC1)NC(=O)NC1CCCCC1	none
Cc1ccc(C(=O)C2=C(O)C(=O)N(CCN3CCOCC3)C2c2ccccn2)o1 (stereo unspecified)	RanGTP-Impb inh 22.8

Source: PubChem BioAssay (several laboratories)
